According to ChEMBL document CHEMBL1134907, “An improved synthesis of the C-linked glucuronide of N-(4-hydroxyphenyl)retinamide” (Bioorg Med Chem Lett, 2002):

Legend:
Rattus norvegicus [1] = assay: Mean number of tumors/rat after retinoid dose of 2 mmol/kg diet; type: functional
Rattus norvegicus [2] = assay: Latency in DMBA-induced mammary tumor in rat after retinoid dose of 2 mmol/kg diet; type: functional
RARα = RARα (Homo sapiens, UniProt P10276); assay: Binding affinity for retinoic acid receptor RAR alpha
RARγ = RARγ (Homo sapiens, UniProt P13631); assay: Binding affinity for retinoic acid receptor RAR gamma
RARβ = RARβ (Homo sapiens, UniProt P10826); assay: Binding affinity for retinoic acid receptor RAR beta
Rattus norvegicus [3] = assay: Percentage of rats with tumor after retinoid dose of 2 mmol/kg diet; type: functional
Rattus norvegicus [4] = assay: Initial DMBA-induced mammary tumor volume in rat after retinoid treatment at 2 mmol/kg diet; type: functional
How it was run: (§1)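 Rats bearing mammary tumors induced by dimethylbenz[a]anthracene (DMBA) 50 days earlier were fed the treatment retinoid in the diet for 10 days. Each group had three tumor-bearing rats, which were killed after the 10 days. Every tumor on each rat was measured to estimate the mean tumor volume for the group.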

Rattus norvegicus [5] = species: Rattus norvegicus; assay: Percentage change in DMBA-induced mammary tumor in rats;no new tumors, partial regression in 6/8 tumors; type: functional; how it was run: as §1
Rattus norvegicus [6] = assay: Final DMBA-induced mammary tumor volume in rat after retinoid treatment at 2 mmol/kg diet; type: functional; how it was run: as §1
Rattus norvegicus [7] = species: Rattus norvegicus; assay: Percentage change in DMBA-induced mammary tumor in rats;Two new tumors, partial regression in 10/14 tumors; type: functional; how it was run: as §1
Rattus norvegicus [8] = species: Rattus norvegicus; assay: Percentage change in DMBA-induced mammary tumor in rats; no new tumors, partial regression in 10/10 tumors; type: functional; how it was run: as §1

Chain of RARα (P10276 whole entry, looked up): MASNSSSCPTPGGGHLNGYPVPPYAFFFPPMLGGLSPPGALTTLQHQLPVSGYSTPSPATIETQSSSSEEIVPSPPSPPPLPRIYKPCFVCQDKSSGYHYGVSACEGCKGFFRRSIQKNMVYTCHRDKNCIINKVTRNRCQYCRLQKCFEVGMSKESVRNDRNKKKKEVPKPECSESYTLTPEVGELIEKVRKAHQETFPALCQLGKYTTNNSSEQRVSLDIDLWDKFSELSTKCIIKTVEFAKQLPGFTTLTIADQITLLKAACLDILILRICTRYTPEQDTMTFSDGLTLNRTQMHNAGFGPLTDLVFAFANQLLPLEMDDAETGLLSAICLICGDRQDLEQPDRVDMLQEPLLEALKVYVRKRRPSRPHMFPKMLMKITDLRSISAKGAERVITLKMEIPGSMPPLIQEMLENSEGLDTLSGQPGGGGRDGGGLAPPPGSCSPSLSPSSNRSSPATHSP
Chain of RARβ (P10826 whole entry, looked up): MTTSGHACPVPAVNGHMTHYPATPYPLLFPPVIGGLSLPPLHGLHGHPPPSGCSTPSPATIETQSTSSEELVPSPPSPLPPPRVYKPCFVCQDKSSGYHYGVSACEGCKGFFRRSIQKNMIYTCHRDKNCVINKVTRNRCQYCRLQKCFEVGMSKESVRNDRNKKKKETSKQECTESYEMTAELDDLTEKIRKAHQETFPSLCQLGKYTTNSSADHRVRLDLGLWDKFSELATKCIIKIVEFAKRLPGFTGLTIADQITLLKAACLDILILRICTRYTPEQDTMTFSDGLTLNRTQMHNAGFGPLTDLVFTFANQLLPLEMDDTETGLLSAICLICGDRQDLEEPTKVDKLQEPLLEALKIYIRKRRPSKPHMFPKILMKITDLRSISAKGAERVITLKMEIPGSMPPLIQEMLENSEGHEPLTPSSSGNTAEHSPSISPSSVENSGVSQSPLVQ
Chain of RARγ (P13631 whole entry, looked up): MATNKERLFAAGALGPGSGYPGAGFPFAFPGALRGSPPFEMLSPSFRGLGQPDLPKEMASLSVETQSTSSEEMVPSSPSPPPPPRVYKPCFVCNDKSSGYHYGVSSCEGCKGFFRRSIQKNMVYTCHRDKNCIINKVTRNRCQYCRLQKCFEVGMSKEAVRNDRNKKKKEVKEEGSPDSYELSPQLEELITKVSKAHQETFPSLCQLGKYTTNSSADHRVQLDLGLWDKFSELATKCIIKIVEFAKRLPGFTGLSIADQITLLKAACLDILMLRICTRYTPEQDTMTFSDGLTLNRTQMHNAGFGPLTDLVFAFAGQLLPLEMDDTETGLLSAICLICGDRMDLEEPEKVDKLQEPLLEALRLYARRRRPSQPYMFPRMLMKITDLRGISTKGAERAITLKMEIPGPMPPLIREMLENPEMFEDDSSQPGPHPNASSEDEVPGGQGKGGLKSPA

## CC1=C(/C=C/C(C)=C/C=C/C(C)=C/C(=O)Nc2ccc(O[C@@H]3O[C@@H](C(=O)O)[C@@H](O)[C@H](O)[C@@H]3O)cc2)C(C)(C)CCC1
Rattus norvegicus [1]
  Activity: 0.71
Rattus norvegicus [2]
  Mean tumor atency: 48 days
RARα
  Ki: > 2.2 µM
RARγ
  Ki: > 6 µM
RARβ
  Ki: > 2.8 µM
Rattus norvegicus [3]
  Activity: 57%

## CC1=C(/C=C/C(C)=C/C=C/C(C)=C/C(=O)Nc2ccc(CC3OC(C(=O)O)C(O)C(O)C3O)cc2)C(C)(C)CCC1 (stereo not drawn)
Rattus norvegicus [1]
  Activity: 0.36
Rattus norvegicus [2]
  Mean tumor atency: 55 days
RARα
  Ki: > 2.2 µM
Rattus norvegicus [4]
  Tumor volume: 0.29 cm*3
RARβ
  Ki: > 6 µM
Rattus norvegicus [5]
  Change: -21%
Rattus norvegicus [6]
  Tumor volume: 0.23 cm*3
Rattus norvegicus [3]
  Activity: 27%

## CC1=C(/C=C/C(C)=C/C=C/C(C)=C/C(=O)Nc2ccc(O)cc2)C(C)(C)CCC1 [FENRETINIDE]
Rattus norvegicus [7]
  Change: -25%
RARα
  Ki: > 2.2 µM
RARγ
  Ki: > 6 µM
Rattus norvegicus [4]
  Tumor volume: 0.16 cm*3
RARβ
  Ki: > 2.8 µM
Rattus norvegicus [6]
  Tumor volume: 0.12 cm*3

## CC1=C(/C=C/C(C)=C/C=C/C(C)=C/C(=O)O)C(C)(C)CCC1 [TRETINOIN]
Rattus norvegicus [8]
  Change: -40%
Rattus norvegicus [4]
  Tumor volume: 0.94 cm*3
Rattus norvegicus [6]
  Tumor volume: 0.56 cm*3
